DENV2 CPE – inhibitors of DENV2 cytopathic effect, primary screen, cell-based, plate reader, single concentration; DENV2-infected cells, cytopathic effect rescue; CPE inhibition, % at 9.99 µM; 1.7% of 350,000 active; AID 651640, 2012; in the data active means CPE inhibition above about 20%, passing the limit was not always enough; inconclusive means no clear call, values can overlap the other calls; tested in BHK-21 cells
CAL PDZ FP-1 – CAL PDZ peptide-binding inhibitors, primary screen, biochemical, fluorescence polarization, Cer-tagged CAL PDZ, HTS | Golgi-associated PDZ and coiled-coil motif-containing protein (Homo sapiens), Q9HD26 | purified CAL PDZ, TMR-peptide fluorescence polarization, 1 h | inhibition, % at 20 µM | 0.02% of 330,000 active | AID 504414, 2011;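 active means highest replicate inhibition of at least 40%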
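Assay system – tagged CAL PDZ protein CerCALP, purified · Timing – 1 h at RT · Compound – single point, 20 µM · Measured by – fluorescence polarization from S- and P-plane intensities, G-factor corrected · Evaluation – inhibition from polarization loss · Probe or stimulus – TMR reporter peptide T*-PRC34 · Buffer or medium – pH 7.4 phosphate-saline buffer, reducing agent, detergent, IgG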
CAL PDZ FP-2 – untagged CAL PDZ binding inhibitors, primary screen, biochemical, fluorescence polarization, HTS; Golgi-associated PDZ and coiled-coil motif-containing protein (Homo sapiens), Q9HD26; purified CAL PDZ, TMR-peptide fluorescence polarization, 1 h; inhibition, % at 24.9 µM; 0.92% of 300,000 active; AID 602252, 2012;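 active means mean inhibition of at least 30% with at least half of replicates also reaching 30%; inconclusive means no clear call, values can overlap the other calls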
SIRT5 block – SIRT5 desuccinylase inhibitors, primary screen, biochemical, fluorescence imaging, single point, set 5; Purified SirT5, succinyl-peptide AMC, trypsin-coupled fluorescence; inhibition, % at 15 µM; 1.1% of 330,000 active; AID 652115, 2013; in the data active means inhibition above about 15%; inconclusive means no clear call, values can overlap the other calls
Target sequence (Q9NXA8 whole entry, looked up): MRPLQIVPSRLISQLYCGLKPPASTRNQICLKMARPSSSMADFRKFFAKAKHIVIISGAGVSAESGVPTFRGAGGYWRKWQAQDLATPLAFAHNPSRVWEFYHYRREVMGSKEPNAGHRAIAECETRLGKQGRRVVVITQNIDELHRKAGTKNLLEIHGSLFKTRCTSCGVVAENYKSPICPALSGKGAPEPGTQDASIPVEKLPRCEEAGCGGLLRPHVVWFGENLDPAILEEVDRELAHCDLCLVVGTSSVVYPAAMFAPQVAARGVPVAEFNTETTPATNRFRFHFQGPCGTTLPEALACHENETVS
S100A4 MyoIIA – inhibitors of S100A4-myosin IIA peptide binding, primary screen, biochemical, fluorescence polarization, TAMRA-MyoIIA peptide; inhibition, % at 10.7 µM; 0.14% of 360,000 active; AID 652163, 2013; Protein S100-A4 (Homo sapiens), P26447;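 active means mean inhibition of at least 70% across replicates, with every replicate also reaching that level; inconclusive means mean inhibition reaches 70% but some replicates fall short; inactive means mean inhibition below 70%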
Target sequence (P26447 whole entry, looked up): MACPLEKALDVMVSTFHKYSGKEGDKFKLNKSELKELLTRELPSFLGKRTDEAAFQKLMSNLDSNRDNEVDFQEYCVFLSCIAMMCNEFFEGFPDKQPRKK
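Material: human S100A4 monomer with TAMRA-labelled myosin IIA peptide; buffer or medium: HEPES pH 7.2 with CaCl2, KCl, NaCl, DTT, Triton; compound dosing: one concentration per compound; schedule: 5 min incubation before reading; benchmarks: neutral control DMSO, positive control TFP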
ERAP1 HTS inh – human ERAP1 aminopeptidase inhibitors, primary screen, biochemical, single point, plate reader; recombinant ERAP1, Leu-AMC fluorescence, 60 min; inhibition, % at 10.7 µM; 0.15% of 340,000 active; AID 652197, 2013;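 active means mean replicate inhibition of at least 30%, or all replicates individually reaching that 30% level; inactive means mean below 30% and not every replicate reaching it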
Each line names hits and unclear results; the compound was inactive in the other large screens. Most compounds without a hit are left out; they make up all but 2.9% or so of the library.

CCCNC(=O)Nc1ccc2c(c1)C(=O)N(C)[C@@H]1CC[C@@H](CC(=O)NCC3CCCCC3)O[C@H]1CO2	none (no result: CAL PDZ FP-1, CAL PDZ FP-2)
CCOC(=O)[C@]12CCC=C1N(Cc1cccc3ccccc13)C(=O)[C@H](CC(=O)N1CCCCC1)C2	DENV2 CPE inconclusive (no result: CAL PDZ FP-1, CAL PDZ FP-2)
CC(=O)Nc1ccccc1NC(=O)C/C(C)=N/NC(=O)c1ccc([N+](=O)[O-])c(Cl)c1	CAL PDZ FP-2 30 (no result: DENV2 CPE, SIRT5 block, S100A4 MyoIIA, ERAP1 HTS inh)
C[C@@H]1CN([C@@H](C)CO)C(=O)Cc2cc(NS(=O)(=O)c3ccc(F)cc3)ccc2O[C@H]1CN(C)S(=O)(=O)c1ccccc1	none (no result: CAL PDZ FP-1, CAL PDZ FP-2)
COc1cc2ccc(=O)oc2cc1OCC(O)C(C)(C)O (stereo unspecified)	none
O=C(Nc1ccc2c(c1)OCCO2)C(c1ccnc2ccccc12)N1CCN(c2ccc(F)cc2)CC1 (stereo unspecified)	DENV2 CPE inconclusive, SIRT5 block 29 (no result: CAL PDZ FP-1, CAL PDZ FP-2)
O=C(/C=C/c1cn(CC(O)CN2CCCCC2)c2ccccc12)c1cccs1 (stereo unspecified)	none (no result: DENV2 CPE, SIRT5 block, S100A4 MyoIIA, ERAP1 HTS inh)
Cc1ccc([C@H]2C(C(=O)O)=CC[C@@H](c3ccc(C)cc3)N2S(=O)(=O)c2ccc(C)cc2)cc1	none
Cc1ccc(S(=O)(=O)Nc2ccc3c(c2)C(=O)N([C@H](C)CO)C[C@H](C)[C@@H](CN(C)Cc2ccc(Cl)c(Cl)c2)OCCCC[C@H](C)O3)cc1	SIRT5 block 28, S100A4 MyoIIA inconclusive (no result: CAL PDZ FP-1, CAL PDZ FP-2)
Cc1cccc(N2CCCC2=Nc2ccc(Br)cc2C#N)c1	none (no result: DENV2 CPE, SIRT5 block, S100A4 MyoIIA, ERAP1 HTS inh)
Cc1noc(C)c1NC(=O)Nc1ccc2c(c1)CC(=O)N([C@@H](C)CO)C[C@@H](C)[C@H](CN(C)S(=O)(=O)c1cn(C)cn1)O2	none (no result: CAL PDZ FP-1, CAL PDZ FP-2, SIRT5 block, S100A4 MyoIIA, ERAP1 HTS inh)
O=C(Nc1cccc([N+](=O)[O-])c1)c1cc(S(=O)(=O)Nc2ccccn2)ccc1Cl	CAL PDZ FP-2 44
CN1c2ccc(Br)cc2[C@H]2[C@H](CCN2C(=O)C2CCCC2)[C@H]1CO	none (no result: CAL PDZ FP-1, CAL PDZ FP-2)
C[C@@H]1CCCCO[C@@H](CN(C)Cc2ccc(Cl)c(Cl)c2)[C@@H](C)CN([C@H](C)CO)C(=O)c2cc(NS(=O)(=O)c3ccc(Cl)cc3)ccc2O1	DENV2 CPE 79 (no result: CAL PDZ FP-1, CAL PDZ FP-2)
CC[C@@]12C(=O)N(c3ccc(C)cc3)C(=O)N1[C@H](c1ccc(OC)cc1)[C@@H]1C(=O)N(C(C)(C)C)C(=O)[C@@H]12	SIRT5 block 20
CN1C(=O)c2cc(NS(=O)(=O)c3ccc(Cl)cc3)ccc2OC[C@@H]2O[C@@H](CC(=O)N3CCc4ccccc4C3)CC[C@@H]21	none (no result: CAL PDZ FP-1, CAL PDZ FP-2)
COc1cccc2c1C(=O)c1c(O)c3c(c(O)c1C2=O)CC(O)(C(=O)CO)CC3OC1CC(N(C)C)C(O)C(C)O1 (stereo unspecified)	S100A4 MyoIIA active
CC(C)C#Cc1cnc2c(c1)C(=O)N([C@@H](C)CO)C[C@H](C)[C@@H](CN(C)Cc1ccccc1F)O2	none (no result: CAL PDZ FP-1, CAL PDZ FP-2)
C[C@H](CO)N1C[C@H](C)[C@H](CN(C)S(=O)(=O)c2ccc(F)cc2)Oc2ncc(C#CC3CCCCC3)cc2C1=O	none (no result: CAL PDZ FP-1, CAL PDZ FP-2)
CCC(=O)N1CC2(C1)[C@@H](c1ccccc1)[C@@H](CO)N2Cc1ccccc1OC	none (no result: CAL PDZ FP-1, CAL PDZ FP-2)
C[C@H]1c2cccc(O)c2C(O)=C2C(=O)[C@]3(O)C(O)=C(C(N)=O)C(=O)[C@@H](N(C)C)C3[C@@H](O)C21 (stereo partly specified)	DENV2 CPE inconclusive
C[C@@H]1CCCCO[C@H](CN(C)Cc2ccc(Cl)c(Cl)c2)[C@@H](C)CN([C@@H](C)CO)C(=O)c2cc(NS(=O)(=O)c3ccc(F)cc3)ccc2O1	DENV2 CPE 31 (no result: CAL PDZ FP-1, CAL PDZ FP-2, SIRT5 block)
COc1ccc(Br)cc1/C=N/NC(=O)C(c1ccncc1)N1CCOCC1 (stereo unspecified)	DENV2 CPE 98
C/C(=N\NC(=O)C1CC1(c1ccccc1)c1ccccc1)c1cccc([N+](=O)[O-])c1 (stereo unspecified)	DENV2 CPE inconclusive, SIRT5 block 15
COc1cccc([C@@H]2CC=C(C(=O)O)[C@H](c3ccccc3F)N2S(=O)(=O)c2ccc(C)cc2)c1	DENV2 CPE 21 (no result: SIRT5 block)

Source: PubChem (Broad Institute)
